CDK5 p35 inh – inhibitors of human CDK5/p35 kinase; Q00535+Q15078; Recombinant CDK5/p35, ADP-Glo luminescence, 60 min; inhibition, % at 10 µM; actives 0.01% (n = 330,000); AID 488839;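 active = highest replicate inhibition of at least 50% and at least 75% of replicates reaching 50%; inconclusive = only one of the two criteria met; inactive = both criteria failed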;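 also: plate controls were DMSO neutral control for no effect and GW8510 at 10 µM for full effect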
dFosB activator – activators of mouse delta FosB homodimer. P13346. purified delta FosB, TAMRA-CDK5 oligo fluorescence polarization; percent of positive-control signal above neutral wells. activation, % at 25 µM. actives 0.99% (n = 340,000);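 active = mean activation above about 17%, with every replicate also reaching it, limit read from the data, passing the limit was not always enough; inconclusive = only one of the two conditions met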
Target sequence (P13346 whole entry, looked up): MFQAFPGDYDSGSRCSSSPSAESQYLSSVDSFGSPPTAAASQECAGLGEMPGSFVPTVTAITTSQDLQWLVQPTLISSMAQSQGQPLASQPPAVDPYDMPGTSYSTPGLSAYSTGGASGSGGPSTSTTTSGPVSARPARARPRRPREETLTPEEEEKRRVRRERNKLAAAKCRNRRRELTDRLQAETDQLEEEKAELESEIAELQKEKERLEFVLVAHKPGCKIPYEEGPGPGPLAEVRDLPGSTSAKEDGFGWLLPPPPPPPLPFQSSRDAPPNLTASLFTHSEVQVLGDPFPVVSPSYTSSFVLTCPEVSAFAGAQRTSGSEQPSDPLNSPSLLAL
NSD2 HMT inh – NSD2 (human) methyltransferase inhibition | NSD2 peptide methylation, AlphaScreen, 120 min | actives 0.54% (n = 310,000) | inhibition, % at 12.5 µM | AID 743445
SR-BI uptake up – activators of SR-BI mediated HDL lipid uptake; CHO ldlA[mSR-BI] cells, DiI-HDL uptake fluorescence, 3 h; 100 = double the neutral-control signal; activation, % at 12.5 µM; actives 0.096% (n = 320,000);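 active = mean replicate activation of at least 60% and every replicate at or above 60%; inconclusive = mean or all-replicate condition met, but not both; inactive = mean below 60% and not all replicates reaching 60%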;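 also: 0% = median plate neutral-control signal and 100% = twice that signal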
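Test system: SR-BI-overexpressing, LDLR-lacking CHO cells; Medium: Ham's F12 with 0.5% BSA, HEPES 25 mM, pH 7.4; Schedule: 3 h, 37 °C; Technique: bottom-read fluorescence, 550/595 nm.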
SR-BI HDL uptake – blocks mouse SR-BI lipid uptake from DiI-HDL. actives 0.96% (n = 320,000). Q61009. ldlA[mSR-BI] CHO cells, DiI-HDL uptake fluorescence, 3 h. inhibition, % at 12.5 µM. AID 488896;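 active = mean replicate inhibition of at least 70% and a set share of replicates each scoring 70 or more; inconclusive = meets just one of the two criteria; inactive = fails both criteria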;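 also: 0% = median of neutral control wells and 100% = median of positive control wells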
Dyrk1A ADPGlo – inhibitors of rat Dyrk1A kinase | ADP-Glo luminescence, NFATc1 peptide | inhibition, % at 12.5 µM | Q63470 | AID 504441 | actives 0.43% (n = 310,000);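 also: plate controls were vehicle with enzyme for no effect and no enzyme for full effect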
Alpha artifact – counter-screen for NSD2 inhibitors: AlphaScreen artifacts. shares compounds with NSD2 HMT inh. AlphaScreen artifact counterscreen, preloaded methylated H4 peptide. AC35, µM (series often up to 10 µM), for the others: at the highest dose activity change, negative = signal loss. actives 9.4% (n = 1,500); call rule not given here
An asterisk follows results filed as active; ? = inconclusive; . = no result shown. The list is not random: actives were taken first. Their share in the collection is about 2.5%. Rule as the data show it, unless noted: active = inhibition above about 50%; inactive = the rest.

SMILES	CDK5 p35 inh	dFosB activator	NSD2 HMT inh	SR-BI uptake up	SR-BI HDL uptake	Dyrk1A ADPGlo	Alpha artifact
COc1cc(NC(C)CCCN)c2ncccc2c1Oc1ccccc1 (stereo unspecified)	2	-18	63*	-2	2	-3	-1%
O=C(CSc1ccc(-c2cccnc2)nn1)N1CCCC1	0	-3	52*	11	-11	.	2%
COc1cc(F)c(S(=O)(=O)N2CCCN(S(=O)(=O)c3cccc(N)c3)CC2)c(F)c1	.	.	-2	.	.	.	.
CCn1c(=S)sc2c(=O)n(CC(=O)Nc3ccccc3OC)c(C)nc21	.	-3	-4	-22	22	.	.
O=C(NNC(=S)Nc1ccccc1)c1ccco1	6	-10	119*	12	-12	-2	-3%
CCOC(=O)c1ccc(N=c2scc(C)n2CC)cc1	-1	-1	51*	-11	11	0	-12%
CC(C)C(NC(=O)c1cccs1)C(=O)NC1=NCCS1 (stereo unspecified)	-2	9	-1	25	-25	1	.
O=C(NNc1cc(N2CCOCC2)nc(N2CCOCC2)n1)c1ccc([N+](=O)[O-])cc1	4	-7	129*	3	-3	3	-4%
CCOc1nc2c(c(C)nn2-c2ccccc2)c(C)c1CCC(=O)NCCN1CCOCC1	.	.	0	.	.	.	.
COc1ccc(CCNC(=O)c2cc(-c3ccncc3)nc3c(Cl)cccc23)cc1OC	1	-13	0	-53	53	.	.
COc1ccc(S(=O)(=O)N2CCC(C(=O)NC3CCCCC3)CC2)cc1C	1	-12	-5	9	-9	-9	.
Cc1cccc(C(=O)N2CCc3cc(-c4nc(NC(=O)CN5CCCC5)sc4C)ccc32)c1	-1	1	6	.	.	12	.
O=C1CC(N2CCOCC2)=NN1c1ccc([N+](=O)[O-])cc1	-1	-8	110*	.	.	.	0%
O=C1Nc2cc(C(=O)NCCCN3CCCC3)ccc2S/C1=C\c1ccccc1	5	7	11	-15	15	12	.
COc1ccccc1OCC(=O)Nc1ccc(S(=O)(=O)N2CCCC2)cc1	-1	-2	69*	.	.	2	-2%
COC(=O)CN(C)C(=O)c1ccccc1OC1CCN(S(C)(=O)=O)CC1	0	4	0	12	-12	-2	.
O=C(NC1(O)C(=O)c2ccccc2C1=O)c1ccccc1	2	-4	110*	17	-17	36	3%
O=C(CN1CCN(S(=O)(=O)c2ccc(Br)cc2)CC1)c1ccc(O)c(O)c1	-1	-8	80*	8	-8	8	-13%
COc1ccc(N2Cc3cccc(C(=O)O)c3C2=O)cc1	-1	-16	.	12	-13	-1	.
O=C1CCCC(O)=C1N=Nc1cccc(C(=O)O)c1	0	-2	69*	14	-14	-52	-2%
COc1cccc2c1C(=N)c1c(O)c3c(c(O)c1C2=O)CC(O)(C(C)=O)CC3OC1CC(N)C(O)C(C)O1 (stereo unspecified)	4	-241	56*	-38	38	9	8.5µM*
CCCc1cc(Nc2ccccc2C)n2ncnc2n1	4	-6	57*	5	-5	-3	-1%
Cc1cc(C)c(NC(=O)COC(=O)c2cc([N+](=O)[O-])ccc2N2CCOCC2)c(C)c1	3	-8	-1	-47	47	4	.
Cc1cc(NC(=O)CSCc2ccccc2)no1	-3	4	-19	11	-11	-2	.
Cc1nn(-c2ccccc2)c(C)c1/C=N/NC(=O)c1[nH][nH]c(=O)c1C	.	.	5	.	.	.	.
SMILES	CDK5 p35 inh	dFosB activator	NSD2 HMT inh	SR-BI uptake up	SR-BI HDL uptake	Dyrk1A ADPGlo	Alpha artifact
NC(Cc1ccc(O)cc1)C(=O)NN=Cc1ccccc1O (stereo unspecified)	.	.	3	.	.	.	.
CSc1ccccc1NC(=O)CN(C)C(=O)COc1ncnc2ccccc12	0	5	56*	6	-6	-2	1%
O=[N+]([O-])c1ccc(Sc2cccc[n+]2[O-])c2nonc12	4	-28	129*	-38	38	8	7.8µM*
COc1ccccc1C(=O)NNC(=O)Cc1ccccc1	1	2	55*	.	.	5	2%
COc1ccc(CCNC(=O)Nc2ccc3c(c2)c(=O)n(C)n3CC=C(C)C)cc1OC	.	.	52*	.	.	.	-3%
Cc1cc(/C=C\c2nc(O)c([N+](=O)[O-])c(=O)[nH]2)c(C)n1-c1ccccc1	1	-3	62*	5	-5	-4	-8%
O=C(CCCN1C(=O)/C(=C/c2ccccc2)SC1=S)Nc1ccc(C(=O)O)c(O)c1	-1	-4	55*	-28	28	-4	-7%
CCCCC1(C)NC(=O)N(CC(=O)Nc2cc(S(=O)(=O)N3CCOCC3)ccc2Cl)C1=O (stereo unspecified)	-1	-7	-8	-26	26	-4	.
CCCCOC(=O)CCN1C(=O)/C(=C/c2ccccc2)SC1=S	.	.	0	.	.	.	.
Cc1c(C)n(Cc2ccccc2)c2ccc(C(=O)OCCN(C)C)cc12	-2	-7	50*	-17	17	3	-19%
COc1ccccc1NC(=S)Nc1cccc2cnccc12	0	4	82*	-8	8	37	-1%
CCCCNC(=O)C1(C)CCN1C(=O)c1sccc1C (stereo unspecified)	.	.	2	.	.	.	.
COC(=O)C1=C(C)N(CCCC(=O)O)C(=O)NC1c1cccc2ccccc12 (stereo unspecified)	0	-2	.	39	-39	-1	.
COc1ccc(OC)c(C2c3[nH]c4ccccc4c3C[C@H]3C(=O)N(C4CC4)CC(=O)N23)c1 (stereo partly specified)	-1	-2	1	.	.	2	.
CCC1=NN2C(=N)/C(=C\c3ccc(SCc4ccco4)o3)C(=O)N=C2S1	-3	2	103*	6	-6	-1	-7%
COc1ccc(S(=O)(=O)N(C)Cc2ccc3c(c2)OCCO3)cc1	0	-11	26	-3	3	0	.
Cc1ccccc1OCC(O)COc1ccccc1C	-1	-8	-2	-9	9	7	.
COCCNC(=O)Cc1c(C)c2c(cc(C)c3c(C)coc32)oc1=O	2	-5	51*	.	.	-1	3%
